Series [1] relates to Human immunodeficiency virus 1. Put plainly: Antiviral activity against HIV1 harboring A17 mutant infected in human TZM-bl cells. The format is functional, organism-based. The note with it: for EC50 / IC50: Human immunodeficiency virus 1, TZM-bl. The procedure, abridged:
(§1)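 TZM-bl cells (2x10⁵/mL) were infected with mutant virus in the presence of 15 µg/mL DEAE-dextran. A17 (IIIB variant) was grown in H9 cells; the other mutants were NL4-3-based plasmids transfected into 293T cells, then expanded in H9 cells. Compounds were tested at 0.05–500 nM (DMSO constant within an assay) for 48 hr at 37°C. Read-out was luciferase RLU from lysed cells, with at least 6 replicates over multiple days.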

In series [2] the test system is Human immunodeficiency virus 1. Put plainly: Antiviral activity against wild type HIV1 IIIB infected in human TZM-bl cells. Conditions: Human immunodeficiency virus 1, IIIB. Type of series: functional, organism-based. The procedure, abridged: (§2)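 TZM-bl cells (2x10⁵/mL) infected with HIV-1 IIIB grown in H9 cells, with 15 µg/mL DEAE-dextran; serial dilutions from 10 mM DMSO stocks, DMSO held constant (0.005% or 0.05%); 37°C, 5% CO₂, 48 hr; cells lysed, luciferase RLU read.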

Series [3] is described as follows: Selectivity index, ratio of CC50 for cytotoxicity against human TZM-bl cells assessed as reduction in cell viability by MTS assay to EC50 for antiviral activity against wild type HIV1 IIIB infected in human TZM-bl cells. The format is toxicity, cell-based. The note with it: read-out: Ratio CC50/EC50.
Series [4] relates to TZM. As to the kind of experiment: Cytotoxicity against human TZM-bl cells assessed as reduction in cell viability by MTS assay. The format is functional.
A short description of series [5]: Selectivity index, ratio of CC50 for cytotoxicity against human TZM-bl cells assessed as reduction in cell viability by MTS assay to EC50 for antiviral activity against HIV1 harboring A17 mutant infected in human TZM-bl cells. The note with it: read-out: Ratio CC50/EC50. The format is toxicity, cell-based.
The nature of series [6]: Neurotoxicity in mouse primary neurons assessed as loss of MAP-2 area incubated for 48 hrs by imaging analysis. Type of series: toxicity, cell-based. The note with it: neuron. A digest of the protocol:
(§3)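 Primary E16 CD1 mouse cortex/hippocampus cultures (>95% neurons) treated at 20 days in vitro with 10X dilutions made in artificial CSF, final 0.1–10,000 nM, for 48 hr; fixed in methanol:acetic acid (97:3), stained for MAP-2; relative MAP-2 intensity and area quantified by image analysis, […] (±SD) fitted from dose response.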

Series [7] in a line: Selectivity ratio of IC50 for antiviral activity against wild type HIV1 IIIB infected in human TZM-bl cells to IC50 for antiviral activity against HIV1 harboring L100I/K103N double mutant infected in human TZM-bl cells. Conditions: human immunodeficiency virus 1. Type of series: toxicity, cell-based. A digest of the protocol:
(§4)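 TZM-bl cells (2x10⁵/mL) with 15 µg/mL DEAE-dextran were infected with HIV-1 IIIB, A17 (K103N/Y181C) IIIB variant, or NL4-3-based NNRTI-resistant mutants. Compound was present at 0.05–500 nM (DMSO held constant, 0.005% or 0.05%) for 48 hr at 37°C, 5% CO₂.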

The subject of series [8] is TZM. Put plainly: Cytotoxicity against human TZM-bl cells assessed as reduction in viability incubated for 48 hrs by CellTiter-Blue cell viability assay.
Series [9] can be described thus: Neurotoxicity in mouse primary neurons assessed as loss of MAP-2 intensity incubated for 48 hrs by imaging analysis. Type of series: toxicity, cell-based. Conditions: neuron. The procedure, abridged: as §3
In series [10] the test system is Human immunodeficiency virus. Put plainly: Antiviral activity against wild type HIV IIIB infected in human TZM-bl cells. Type of series: functional, organism-based. Conditions: Human immunodeficiency virus 1, IIIB. The procedure, abridged: as §2
Series [11] is described as follows: Selectivity ratio of IC50 for antiviral activity against wild type HIV1 IIIB infected in human TZM-bl cells to IC50 for antiviral activity against HIV1 harboring K103N mutant infected in human TZM-bl cells. Type of series: toxicity, cell-based. The note with it: human immunodeficiency virus 1. The procedure, abridged: as §4
The nature of series [12]: Neurotoxicity in mouse primary neurons assessed as loss of MAP-2 intensity at 0.0001 to 10 uM incubated for 48 hrs by semi-quantitative analysis. The note with it: neuron.
A short description of series [13]: Selectivity ratio of IC50 for antiviral activity against wild type HIV1 IIIB infected in human TZM-bl cells to IC50 for antiviral activity against HIV1 harboring A17 mutant infected in human TZM-bl cells. Type of series: toxicity, cell-based. The note with it: human immunodeficiency virus 1. A digest of the protocol: as §4
Series [14] in a line: Selectivity ratio of IC50 for antiviral activity against wild type HIV1 IIIB infected in human TZM-bl cells to IC50 for antiviral activity against HIV1 harboring Y181C mutant infected in human TZM-bl cells. The format is toxicity, cell-based. The note with it: human immunodeficiency virus 1. The procedure, abridged:
as §4

In series [15] the test system is Human immunodeficiency virus 1. Put plainly: Antiviral activity against HIV1 harboring K103N mutant infected in human TZM-bl cells. Type of series: functional, organism-based. Conditions: Human immunodeficiency virus 1, TZM-bl. The procedure, abridged:
as §1

The test system of series [16] is Human immunodeficiency virus 1. Put plainly: Antiviral activity against HIV1 harboring Y181C mutant infected in human TZM-bl cells. Type of series: functional, organism-based. The note with it: Human immunodeficiency virus 1, TZM-bl. A digest of the protocol: as §1
A short description of series [17]: Safety index, ratio of TC10 for neurotoxicity in mouse primary neurons assessed as loss of MAP-2 intensity to EC50 for antiviral activity against wild type HIV1 IIIB infected in human TZM-bl cells. Type of series: toxicity, cell-based. Conditions: mouse primary neurons, TZM-bl cells. The procedure, abridged:
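Primary neuronal cultures from cortex/hippocampus of E16 CD1 mouse embryos (>95% neurons). Cells were then methanol:acetic acid-fixed and MAP-2 stained, and intensity was image-quantified. S-index = TC10/(100×EC50 vs HIV-1 IIIB in TZM-bl).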

The subject of series [18] is Human immunodeficiency virus 1. Put plainly: Antiviral activity against HIV1 harboring L100I/K103N double mutant infected in human TZM-bl cells. The format is functional, organism-based. The note with it: Human immunodeficiency virus 1, TZM-bl.
The target of series [19] is Human immunodeficiency virus type 1 reverse transcriptase (Human immunodeficiency virus 1, UniProt Q72547). Put plainly: Inhibition of HIV1 Reverse transcriptase incubated for 30 mins by fluorescence based analysis.
Series [20] deals with Neuron. As to the kind of experiment: Induction of calcium accumulation at acute phase in primary mouse neuron at 1 uM. Type of series: functional, cell-based. A digest of the protocol: (§5)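 Primary E16 CD1 mouse cortex/hippocampus neurons on coverslips, 14–18 days in vitro, loaded 30 min with 2 µM Fluo-4 AM in aCSF; three baseline images, then compound or vehicle in aCSF added at 1 µM final. Baseline fluorescence subtracted; changes averaged over all cells from at least triplicate runs, acute and delayed phases.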

Series [21] concerns Neuron. Put plainly: Induction of calcium accumulation at delayed phase in primary mouse neuron at 1 uM. Type of series: functional, cell-based. The procedure, abridged: as §5

Structures are written as SMILES. Calls of active or inactive are those of the source. No cut-off for these calls is given here.

For the compound `CN(C)c1cccc2c(S(=O)(=O)n3nc(Nc4ccc(Cl)cc4)nc3N)cccc12`, the EC50 in series [1] was above 1000 nM; in series [2], 10.6 nM.
For `Cc1nc(C)c(S(=O)(=O)n2nc(Nc3ccc(C#N)c(Cl)c3)nc2N)s1`, in that order: 306 nM and 0.879 nM.
Regarding `Nc1nc(Nc2ccc(Cl)cc2)n(S(=O)(=O)c2cnn(-c3ccc(C(F)(F)F)cn3)c2)n1`, the outcome in series [1] was inactive. For the same compound, the EC50 in [2] is below 100 nM.
For the compound `N#Cc1ccc2c(S(=O)(=O)n3nc(Nc4ccc(C#N)c(Cl)c4)nc3N)cccc2c1`, the selectivity ratio in series [3] was found to be 17000; in [5], 240. The EC50 came out at 39.6 nM in [1] and 0.42 nM in [2]. Further, the CC50 in the series on TZM [4] came out at 6000 nM.
As for `Cc1cc(C)c(S(=O)(=O)n2nc(Nc3ccc(Cl)cc3)nc2N)c(C)c1`, in [2], the EC50 came out at 32 nM.
`N#Cc1ccc(Nc2nc(N)n(S(=O)(=O)c3cccc4cc(C#N)ccc34)n2)cc1`: the selectivity ratio is 22000 in series [3], 160 in [5] and 5.4 in series [17]. Besides, the values for the TC10 in series [6] and in series [9] were 50 nM and 170 nM, respectively. Besides, the “Ratio IC50” value in series [7] is recorded as 6700; in [11], 39; in series [13] it was 240; in series [14] it was 80. Moreover, the CC50 with TZM [8] and with TZM [4] was 7800 nM throughout. Besides, the IC50 in series [10] worked out at 0.32 nM; in series [1], 55 nM; in series [15] it was 8.8 nM; in series [2] it was 0.23 nM; in series [16] it was 18 nM; in series [18], 1500 nM. This compound returned an IC50 in series [19] of 700 nM. In addition, the Activity entry in series [12] is reported as “Non-Toxic”.
Turning to `Cc1cc(/C=C/C#N)cc(C)c1Nc1ccnc(Nc2ccc(C#N)cc2)n1` [RILPIVIRINE], the TC10 in series [6] worked out at 600 nM; in series [9], 930 nM. Besides, the result in the series on Neuron [20] was inactive. Besides, the CC50 in the series on TZM [8] and with TZM [4] was above 5000 nM in each case. Moreover, the IC50 in series [10] amounted to 0.35 nM; in series [1] it was 0.8 nM; in [15], 1.3 nM; in series [2] it was 0.33 nM; in [16] it was 1.3 nM; in series [18], 14 nM. In [19], this compound came in with an IC50 of 160 nM. In addition, in [12], the Activity result is on record as “Non-Toxic”.
As for `Nc1nc(Nc2ccc(Cl)cc2)n(S(=O)(=O)c2ccc(Cl)s2)n1`, in series [1], the result was inactive. In addition, in series [2], the EC50 is below 100 nM.
On to `CC(=O)Nc1nc(C)c(S(=O)(=O)n2nc(Nc3cc(Cl)c(Cl)cc3Cl)nc2N)s1`, for which the EC50 in series [1] and in series [2] was above 1000 nM in each case.
With `N#Cc1ccc2c(S(=O)(=O)n3nc(Nc4ccc(C#N)c(C#N)c4)nc3N)cccc2c1`, the figures for the selectivity ratio in series [3], in series [5] and in [17] were 130000, 570 and 140, respectively. The “Ratio IC50” value is recorded as 3500 in series [7], 8.9 in [11], 41 in [13] and 140 in series [14]. For the same compound, the results for the CC50 with TZM [8] and with TZM [4] were 27000 nM and 28000 nM, respectively. The TC10 in series [9] stood at 4500 nM. In addition, the IC50 came to 0.32 nM in [10]; 1.3 nM in [1]; 5.9 nM in series [15]; 3.7 nM in series [16]; 1050 nM in series [18]; 350 nM in series [19]. Besides, the Activity result in series [12] is “Non-Toxic”. Besides, in series [2], the EC50 was determined as 0.21 nM.
Consider `O=C1Nc2ccc(Cl)cc2[C@@](C#CC2CC2)(C(F)(F)F)O1` [EFAVIRENZ], for which, in the series with Neuron [21], the result was Active. The TC10 in series [6] is 70 nM. Further, the result with Neuron [20] was inactive. This compound yielded an IC50 in series [10] of 0.66 nM. For the same compound, the figures for the EC50 in series [1] and in [2] were 18 nM and 0.68 nM, respectively. For the same compound, the Activity entry in series [12] is “Non-Toxic”. Also, the CC50 in the series on TZM [4] was above 5000 nM.
`N#CCc1ccc2c(S(=O)(=O)n3nc(Nc4ccc(C#N)c(Cl)c4)nc3N)cccc2c1`: the EC50 amounted to 153 nM in series [1] and 0.598 nM in [2].
In the case of `Cn1cnc(S(=O)(=O)n2nc(N)nc2Nc2ccc(Cl)cc2)c1`, the outcome in series [1] was inactive. Further, the EC50 in [2] is below 100 nM.
As to `Nc1nc(Nc2ccc(Cl)cc2)nn1S(=O)(=O)c1ccc2ccccc2c1`, the TC10 in series [9] was found to be 6100 nM. Further, the values for the IC50 in [10] and in [19] were 9.3 nM and 280 nM, respectively. Further, the Activity result in series [12] is “Non-Toxic”. The result with TZM [4] was inactive. The selectivity ratio in series [17] is 6.5.
Turning to `N#Cc1ccc(Nc2nc(N)n(S(=O)(=O)c3c(Cl)nc4sccn34)n2)cc1`, the EC50 came out at 705 nM in [1] and 1.77 nM in series [2].
For the compound `N#C/C=C/c1ccc2c(S(=O)(=O)n3nc(Nc4ccc(CC#N)cc4)nc3N)cccc2c1`, the selectivity ratio in series [3] stood at 4100. Further, the EC50 in series [1] was 24.5 nM; in series [2], 0.22 nM. Moreover, the CC50 in the series on TZM [4] stood at 910 nM.
